The source of these data is ChEMBL document CHEMBL4152266, “Insight into structural requirements for selective and/or dual CXCR3 and CXCR4 allosteric modulators” (Eur J Med Chem, 2018).

Assay [1] has as its target T1, C-X-C chemokine receptor type 4 (Homo sapiens, UniProt P61073). The assay is described as follows: Agonist activity at CXCR4 (unknown origin) expressed in HEK293T cells assessed as inhibition of forskolin-mediated cAMP accumulation at 10 uM after 20 mins by BRET assay. It counts as functional, cell-based. In a few lines: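 Agonism screen in BRET-based cAMP assay, compounds at 10 µM applied without chemokine. For CXCR4, CXCL12 at 20 nM serves as positive control. Mean of three experiments, each in triplicate.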

For assay [2], the target named is T1, C-X-C chemokine receptor type 4. The assay is described as follows: Negative allosteric modulation of CXCR4 (unknown origin) expressed in HEK293T cells assessed as inhibition of CXCL12-induced reduction in forskolin-mediated cAMP accumulation after 20 mins by BRET assay. Format: functional, cell-based. In a few lines:
(§1)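 Dose-response in CXCR4 BRET cAMP assay with CXCL12 at 20 nM, IT1t as reference. Analysis uses ternary complex allosteric model; where signal-to-noise was poor, nonlinear regression with Hill slope fixed at 1 gave approximate pEC50. Three experiments in triplicate.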
For orientation: Cyclic AMP is a second messenger, typically raised through Gs and lowered through Gi signalling.

Assay [3] has as its target T2, C-X-C chemokine receptor type 3 (Homo sapiens) (UniProt P49682).
T2 sequence (whole entry): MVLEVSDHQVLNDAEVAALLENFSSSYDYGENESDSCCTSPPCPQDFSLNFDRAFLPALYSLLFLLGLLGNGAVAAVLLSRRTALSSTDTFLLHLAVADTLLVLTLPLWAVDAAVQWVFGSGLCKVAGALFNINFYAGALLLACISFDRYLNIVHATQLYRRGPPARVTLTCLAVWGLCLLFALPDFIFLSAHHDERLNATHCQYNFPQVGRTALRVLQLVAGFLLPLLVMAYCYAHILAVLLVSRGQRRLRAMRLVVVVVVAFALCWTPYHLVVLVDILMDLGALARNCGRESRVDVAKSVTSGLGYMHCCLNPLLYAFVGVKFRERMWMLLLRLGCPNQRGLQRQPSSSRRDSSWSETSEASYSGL
The assay is described as follows: Positive allosteric modulation of PK1-tagged CXCR3 (unknown origin) expressed in HEK293T cells co-expressing beta-arrestin/beta-Gal enzyme chimera assessed as increase in CXCL11-induced beta-arrestin recruitment at 10 uM after 4 hrs by chemiluminescence based beta-galactosidase reporter gene assay. It counts as functional, cell-based. In a few lines:
(§2)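 PathHunter β-arrestin 2 recruitment at CXCR3 by β-gal fragment complementation, chemiluminescent read-out, compounds at 10 µM. Inhibition mode is scaled between CXCL11 50 nM (100%) and (±)-NBI-74330 10 µM (full inhibition). Agonism tested without chemokine. Mean ± S.E.M., three experiments in triplicate.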
On the technique in general: Arrestin recruitment assays detect the binding of arrestin to an activated receptor.

For assay [4], the target named is T2, C-X-C chemokine receptor type 3 (Homo sapiens). The assay is described as follows: Agonist activity at PK1-tagged CXCR3 (unknown origin) expressed in HEK293T cells co-expressing beta-arrestin/beta-Gal enzyme chimera assessed as beta-arrestin recruitment at 10 uM after 4 hrs by chemiluminescence based beta-galactosidase reporter gene assay. It counts as functional, cell-based. The method in brief: as §2

Assay [5] shares this target. The assay is described as follows: Negative allosteric modulation of CXCR3 (unknown origin) expressed in HEK293T cells assessed as inhibition of CXCL11-induced reduction in forskolin-mediated cAMP accumulation at 10 uM after 20 mins by BRET assay relative to control. It counts as functional, cell-based. The method in brief: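 CXCR3 antagonism in whole-cell BRET cAMP assay, compounds at 10 µM. NetBRET signal expressed as percent, scaled between CXCL11 50 nM (100%) and cRAMX3 10 µM (0%). Mean ± S.E.M. of three experiments in triplicate.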

The target is the same in assay [6]. The experiment in a line: Agonist activity at CXCR3 (unknown origin) expressed in HEK293T cells assessed as inhibition of forskolin-mediated cAMP accumulation at 10 uM after 20 mins by BRET assay. It counts as functional, cell-based.
For assay [7] the target is unchanged. The assay is described as follows: Negative allosteric modulation of CXCR3 in human PBMC assessed as inhibition of CXCL11-induced migration at 30 uM preincubated for 1 hr followed by CXCL11 addition measured after 3 hrs by flow cytometry based transwell assay relative to control. It counts as functional, cell-based. The method in brief: (§3)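 Human PBMCs, CXCR3 expression confirmed by flow cytometry, pre-treated with compound (30 or 150 µM) then allowed to migrate toward CXCL11 in a transwell. Cells in the lower chamber counted by flow cytometry (60 s counts). Mean ± SD of four independent experiments; unpaired t test.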
On the technique in general: In flow cytometry, cells or beads pass a laser one at a time.

The target is the same in assay [8]. The assay is described as follows: Negative allosteric modulation of CXCR3 in human PBMC assessed as inhibition of CXCL11-induced migration at 150 uM preincubated for 1 hr followed by CXCL11 addition measured after 3 hrs by flow cytometry based transwell assay relative to control. It counts as functional, cell-based. The method in brief:
as §3

The target is the same in assay [9]. The experiment in a line: Negative allosteric modulation of PK1-tagged CXCR3 (unknown origin) expressed in HEK293T cells co-expressing beta-arrestin/beta-Gal enzyme chimera assessed as inhibition of CXCL11-induced beta-arrestin recruitment at 10 uM after 4 hrs by chemiluminescence based beta-galactosidase reporter gene assay relative to control. Format: functional, cell-based. The method in brief: as §2

The target of assay [10] is T1, C-X-C chemokine receptor type 4. The assay is described as follows: Positive allosteric modulation of CXCR4 (unknown origin) expressed in HEK293T cells assessed as increase in CXCL12-induced reduction in forskolin-mediated cAMP accumulation at 10 uM after 20 mins by BRET assay relative to control. It counts as functional, cell-based. More on the design: scale not given: the % may be the effect or the level left.

For assay [11] the target is unchanged. The experiment in a line: Agonist activity at CXCR4 (unknown origin) expressed in HEK293T cells assessed as inhibition of forskolin-mediated cAMP accumulation after 20 mins by BRET assay. Format: functional, cell-based. In a few lines: as §1
Assay [12] has the same target. The experiment in a line: Negative allosteric modulation of CXCR4 (unknown origin) expressed in HEK293T cells assessed as inhibition of CXCL12-induced reduction in forskolin-mediated cAMP accumulation at 10 uM after 20 mins by BRET assay relative to control. It counts as functional, cell-based. The method in brief:
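CXCR4 antagonism in BRET cAMP assay, compounds at 10 µM. NetBRET expressed as percent, scaled between CXCL12 20 nM (100%) and IT1t 10 µM (0%). Mean ± S.E.M. of three experiments in triplicate.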

The target is the same in assay [13]. The experiment in a line: Negative allosteric modulation of CXCR4 in human CD4+ T cells assessed as inhibition of CXCL12-induced migration at 150 uM preincubated for 1 hr followed by CXCL12 addition measured after 3 hrs by flow cytometry based transwell assay relative to control. Format: functional, cell-based. The method in brief:
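Isolated human CD4+ T cells, CXCR4 expression checked by flow cytometry, pre-treated with compound at 150 µM, then transwell migration toward CXCL12. Migrated cells in the lower chamber counted by flow cytometry over 60 s. Mean ± SD of four independent experiments; unpaired t test.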

Assay [14] has as its target T2, C-X-C chemokine receptor type 3 (Homo sapiens). The experiment in a line: Negative allosteric modulation of CXCR3 (unknown origin) expressed in HEK293 cell membranes assessed as inhibition of CXCL11-induced [35S]GTPgammaS binding preincubated for 30 mins followed by [35S]GTPgammaS addition measured after 30 mins. It counts as functional.
The target in assay [15] is T1, C-X-C chemokine receptor type 4. The assay is described as follows: Negative allosteric modulation of CXCR4 (unknown origin) expressed in HEK293 cell membranes assessed as inhibition of CXCL12-induced [35S]GTPgammaS binding preincubated for 30 mins followed by [35S]GTPgammaS addition measured after 30 mins. It counts as functional.
In assay [16] the target is T2, C-X-C chemokine receptor type 3 (Homo sapiens). The assay is described as follows: Negative allosteric modulation of CXCR3 (unknown origin) expressed in HEK293T cells assessed as inhibition of CXCL11-induced reduction in forskolin-mediated cAMP accumulation after 20 mins by BRET assay. It counts as functional, cell-based. In a few lines: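 CXCR3 dose-response in BRET cAMP assay against CXCL11 at 50 nM, cRAMX3 as reference. Data fitted with a ternary complex allosteric model to give pKB and cooperativity α. Mean ± S.E.M., three experiments in triplicate.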

Each structure is given as a SMILES string. Active and inactive are the calls of the source. No cut-off for these calls is given here.

T1 sequence (P61073 whole entry): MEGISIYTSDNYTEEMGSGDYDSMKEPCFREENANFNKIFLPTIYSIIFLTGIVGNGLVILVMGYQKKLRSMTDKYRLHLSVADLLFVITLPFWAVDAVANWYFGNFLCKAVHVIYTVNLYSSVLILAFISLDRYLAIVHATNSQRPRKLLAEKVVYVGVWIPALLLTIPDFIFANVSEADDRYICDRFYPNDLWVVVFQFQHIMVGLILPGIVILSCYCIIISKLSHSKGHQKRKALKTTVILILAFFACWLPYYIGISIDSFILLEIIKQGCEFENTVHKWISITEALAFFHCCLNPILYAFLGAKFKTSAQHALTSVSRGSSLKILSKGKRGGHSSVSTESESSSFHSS

For `O=C(NCCCNc1ccc(Cl)cc1)c1ccc(-n2cccn2)nc1`, the inhibition entry in assay [1] was “Active”. In addition, in assay [2], the pKb worked out at 4.64. Also, the outcome in assay [3] was inactive.
With `O=C(c1ccc(-n2cccn2)nc1)N1CCC(N(Cc2ccccc2)Cc2ccc(Cl)c(Cl)c2)CC1`, the outcome in assay [4] was inactive. The inhibition in assay [5] is above 50%; in assay [7], above 10%; in assay [8], above 20%. The inhibition entry in assay [6] was “inactive”.
As for `CCOc1ccc(-n2c(C(C)N(Cc3cccnc3)C(=O)Cc3ccc(F)c(C(F)(F)F)c3)nc3ncccc3c2=O)cc1` (racemic), the inhibition in assay [9] was determined as 100%.
On to `O=C(c1ccc(-n2cccn2)nc1)N1CCC(N(Cc2ccccc2)Cc2ccccc2)CC1`, for which the inhibition in assay [9] was at least 20%. Also, the result in [4] was inactive. Also, the inhibition entry in [6] is “inactive”.
With `O=C(c1ccc(-n2cccn2)nc1)N1CCC(NCc2ccccc2)CC1`, the result in [4] and in assay [3] was inactive. Moreover, the inhibition result in assay [6] was “inactive”. Moreover, the result in assay [10] was Active. The inhibition entry in [1] was “Active”. Also, in [11], the concentration for a half-maximal effect (EC50) is 5.89 µM.
As for `O=C(c1ccc(-n2cccn2)nc1)N1CCN(Cc2ccc(Cl)c(Cl)c2)CC1`, the inhibition in assay [12] is above 50%; in [13], above 80%. Also, in assay [2], the negative logarithm of the Kb (pKb) was 6.5. Moreover, the outcome in [3] was inactive.
`COc1ccc(CN(Cc2ccccc2)C2CCN(C(=O)c3ccc(-n4cccn4)nc3)CC2)cc1`: the inhibition was at least 20% in assay [9], above 50% in [12] and 100% in assay [13]. The result in [4] and in [3] was inactive. The inhibition result in [6] is “inactive”. For the same compound, in assay [2], the negative-log Kb (pKb) amounted to 5.83.
In the case of `CCN(CCCNC(=O)c1ccc(-n2cccn2)nc1)c1ccccc1`, the values for the negative-log Kb (pKb) in assay [14] and in assay [15] were 8.82 and 8.72, respectively. Further, the inhibition result in assay [5] and in assay [12] was “inactive” each time.
Consider `O=C(NCCCNc1ccccc1)c1ccc(-n2cccn2)nc1`, for which, in assay [1], the inhibition result was “Active”. Also, the concentration for a half-maximal effect (EC50) in assay [11] is 9.55 µM. Moreover, the outcome in assay [3] was inactive.
For `COc1ccc(CN2CCN(C(=O)c3ccc(-n4cccn4)nc3)CC2)cc1`, the inhibition was above 60% in [5]; above 50% in assay [12]; above 10% in [7]; above 20% in [8]; above 80% in assay [13]. Besides, the negative logarithm of the Kb (pKb) in [16] is 6.15; in assay [2], 6.09. For the same compound, the outcome in [3] was inactive.
With `O=C(c1ccc(-n2cccn2)nc1)N1CCN(Cc2ccc(Cl)cc2)CC1`, the inhibition result in assay [9] is “inactive”. For the same compound, the inhibition in assay [5] was above 60%; in [7], above 10%; in assay [8], above 20%. The negative-log Kb (pKb) in assay [16] was found to be 6.35.
`O=C(c1ccc(-n2cccn2)nc1)N1CCC(N(Cc2ccccc2)Cc2ccc(F)c(F)c2)CC1`: the inhibition in assay [9] was at least 20%. Further, in assay [4], the outcome was inactive. The inhibition result in assay [6] is “inactive”.
`O=C(NCCCN(Cc1ccccc1)c1ccccc1)c1ccc(-n2cccn2)nc1`: the inhibition is above 50% in assay [12] and above 80% in [13]. The pKb in assay [2] worked out at 6.04. Besides, the result in assay [3] was inactive.
On to `O=C(c1ccc(-n2cccn2)nc1)N1CCC(N(Cc2ccccc2)Cc2ccc(Cl)cc2)CC1`, for which the inhibition in [9] was at least 20%. Also, the result in [4] was inactive. In addition, in assay [6], the inhibition entry was “inactive”.
With `CC1(C)CN2C(CS/C(=N\C3CCCCC3)NC3CCCCC3)=CSC2=N1`, in [10], the Activity came to 100%. In addition, in [2], the negative logarithm of the Kb (pKb) was found to be 8.54.
On to `O=C(NCCCN(CCc1ccccc1)c1ccccc1)c1ccc(-n2cccn2)nc1`, for which the inhibition in [12] was above 50%; in [13], above 80%. Besides, the pKb in assay [2] turned out to be 6.13. Moreover, the result in assay [3] was inactive.
Regarding `O=C(NC1CCN(Cc2ccc(F)c(F)c2)CC1)c1ccc(-n2cccn2)nc1`, the result in [4] was inactive. Moreover, the values for the inhibition in [5], in assay [7] and in assay [8] were above 50%, above 10% and above 20%, respectively. The inhibition result in [6] was “inactive”.
As to `CCOc1ccc(-n2c(C(C)N(CC3CCN(C)CC3)C(=O)Cc3ccc(F)c(C(F)(F)F)c3)nc3ncccc3c2=O)cc1` (stereo not given), the inhibition in assay [5] was 100%. Further, in assay [16], the pKb is 7.33.
As for `O=C(NC1CCN(Cc2ccc(Cl)cc2)CC1)c1ccc(-n2cccn2)nc1`, the result in [4] and in assay [3] was inactive. Moreover, the inhibition is above 50% in [5], 80% in assay [7] and 80% in assay [8]. Also, the inhibition result in assay [6] is “inactive”. The inhibition result in assay [1] is “Active”. Besides, the pKb in assay [2] was 5.6.

For orientation: inhibition means the share of the control response that was lost under treatment. The pKb is the Kb on a negative log10 scale, so that one unit is a factor of ten. The term EC50 denotes the midpoint of the concentration-response curve.
